Source: ChEMBL document CHEMBL1137681, “Design, synthesis and characterization of N9/N7-substituted 6-aminopurines as VEGF-R and EGF-R inhibitors” (Eur J Med Chem, 2009)
Activity calls are given as the source filed them.

Tests used:
[1] = target: Mitogen-activated protein kinase 14 (Homo sapiens) (UniProt Q16539); experiment: Inhibition of SAPK2a at 10 uM
[2] = target: Serine/threonine-protein kinase Nek7 (Homo sapiens) (UniProt Q8TDX7); experiment: Inhibition of NEK7 at 10 uM
[3] = target: Proto-oncogene tyrosine-protein kinase LCK (Mus musculus) (UniProt P06240); experiment: Inhibition of mouse LCK at 10 uM
[4] = target: Serine/threonine-protein kinase pim-1 (Homo sapiens) (UniProt P11309); experiment: Inhibition of human PIM1 at 10 uM
[5] = target: Mitogen-activated protein kinase 3 (Homo sapiens) (UniProt P27361); experiment: Inhibition of human ERK1 at 10 uM
[6] = target: Lymphokine-activated killer T-cell-originated protein kinase (Homo sapiens) (UniProt Q96KB5); experiment: Inhibition of PBK at 10 uM
[7] = target: Serine/threonine-protein kinase PAK 4 (Homo sapiens) (UniProt O96013); experiment: Inhibition of human PAK4 at 10 uM
[8] = target: MAP kinase-activated protein kinase 5 (Homo sapiens) (UniProt Q8IW41); experiment: Inhibition of PRAK at 10 uM
[9] = target: Proto-oncogene tyrosine-protein kinase Src (Gallus gallus) (UniProt P00523); experiment: Inhibition of chick SRC at 10 uM
[10] = target: Homeodomain-interacting protein kinase 2 (Homo sapiens) (UniProt Q9H2X6); experiment: Inhibition of human HIPK2 at 10 uM
[11] = target: Mitogen-activated protein kinase 8 (Homo sapiens) (UniProt P45983); experiment: Inhibition of JNK1alpha1 at 10 uM
[12] = target: Protein kinase C zeta type (Homo sapiens) (UniProt Q05513); experiment: Inhibition of human PKCzeta at 10 uM
[13] = target: MAP kinase-activated protein kinase 2 (Homo sapiens) (UniProt P49137); experiment: Inhibition of MAPKAP-K2 (delta 1-45) at 10 uM
[14] = target: Serine/threonine-protein kinase 3 (Homo sapiens) (UniProt Q13188); experiment: Inhibition of human MST2 at 10 uM
[15] = target: Glycogen synthase kinase-3 beta (Homo sapiens) (UniProt P49841); experiment: Inhibition of GSK3-beta at 10 uM
[16] = target: Serine/threonine-protein kinase Chk2 (Homo sapiens) (UniProt O96017); experiment: Inhibition of CHK2 at 10 uM
[17] = tested on: Serine/threonine-protein kinase B-raf (Homo sapiens), P15056 [V600E]; experiment: Inhibition of BRAF V600E mutant up to 100 uM
[18] = target: Tyrosine-protein kinase CSK (Homo sapiens) (UniProt P41240); experiment: Inhibition of CSK at 10 uM
[19] = target: Ribosomal protein S6 kinase alpha-1 (Rattus norvegicus) (UniProt Q63531); experiment: Inhibition of rat MAPKAP-K1a at 10 uM
[20] = target: Serine/threonine-protein kinase Chk1 (Homo sapiens) (UniProt O14757); experiment: Inhibition of CHK1 at 10 uM
[21] = target: Rho-associated protein kinase 2 (Rattus norvegicus) (UniProt Q62868); experiment: Inhibition of rat ROCK2 at 10 uM
[22] = target: Homeodomain-interacting protein kinase 3 (Homo sapiens) (UniProt Q9H422); experiment: Inhibition of human HIPK3 at 10 uM
[23] = target: Mitogen-activated protein kinase 1 (Mus musculus) (UniProt P63085); experiment: Inhibition of mouse MAPK2 at 10 uM
[24] = target: Protein kinase C alpha type (Homo sapiens) (UniProt P17252); experiment: Inhibition of PKCalpha at 10 uM
[25] = target: Ribosomal protein S6 kinase alpha-5 (Homo sapiens) (UniProt O75582); experiment: Inhibition of MSK1 at 10 uM
[26] = target: Calcium/calmodulin-dependent protein kinase kinase 2 (Homo sapiens) (UniProt Q96RR4); experiment: Inhibition of human CAMKKbeta at 10 uM
[27] = target: MAP kinase-activated protein kinase 3 (Homo sapiens) (UniProt Q16644); experiment: Inhibition of MAPKAP-K3 at 10 uM
[28] = Inhibition of CK2 at 10 uM
[29] = target: Serine/threonine-protein kinase Nek2 (Homo sapiens) (UniProt P51955); experiment: Inhibition of NEK2a at 10 uM
[30] = target: Tyrosine-protein kinase Yes (Homo sapiens) (UniProt P07947); experiment: Inhibition of human YES1 at 10 uM
[31] = target: Calcium/calmodulin-dependent protein kinase type 1 (Homo sapiens) (UniProt Q14012); experiment: Inhibition of CAMK1 at 10 uM
[32] = target: Serine/threonine-protein kinase PAK 6 (Homo sapiens) (UniProt Q9NQU5); experiment: Inhibition of human PAK6 at 10 uM
[33] = target: Mitogen-activated protein kinase 15 (Homo sapiens) (UniProt Q8TD08); experiment: Inhibition of ERK8 at 10 uM
[34] = target: Dual specificity tyrosine-phosphorylation-regulated kinase 3 (Homo sapiens) (UniProt O43781); experiment: Inhibition of human DYRK3 at 10 uM
[35] = target: Inhibitor of nuclear factor kappa-B kinase subunit epsilon (Homo sapiens) (UniProt Q14164); experiment: Inhibition of human IKKe at 10 uM
[36] = tested on: RAC-alpha serine/threonine-protein kinase (Homo sapiens), P31749 [S473D]; experiment: Inhibition of PKBalpha S473D mutant at 10 uM
[37] = target: Serine/threonine-protein kinase PAK 5 (Homo sapiens) (UniProt Q9P286); experiment: Inhibition of human PAK5 at 10 uM
[38] = target: Insulin receptor-related protein (Homo sapiens) (UniProt P14616); experiment: Inhibition of human IRR at 10 uM
[39] = target: Serine/threonine-protein kinase BRSK2 (Homo sapiens) (UniProt Q8IWQ3); experiment: Inhibition of human BRSK2 at 10 uM
[40] = tested on: Serine/threonine-protein kinase Sgk1 (Homo sapiens), O00141 [S422D]; experiment: Inhibition of SGK1 S422D mutant at 10 uM
[41] = target: Serine/threonine-protein kinase TBK1 (Homo sapiens) (UniProt Q9UHD2); experiment: Inhibition of human TBK1 at 10 uM
[42] = target: Dual specificity tyrosine-phosphorylation-regulated kinase 1A (Rattus norvegicus) (UniProt Q63470); experiment: Inhibition of rat DYRK1a at 10 uM
Angiopoietin-1 receptor = Angiopoietin-1 receptor (Homo sapiens, UniProt Q02763); experiment: Inhibition of TIE2 up to 100 uM
[43] = target: Receptor tyrosine-protein kinase erbB-2 (Homo sapiens, UniProt P04626); experiment: Inhibition of ERBB2 up to 100 uM
Summary of the method: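 Buffer: HEPES-NaOH pH 7.5, Mg2+/Mn2+, vanadate, DTT, PEG20000, 1% DMSO. Incubated 30 °C for 80 min, stopped with 2% H3PO4, washed, and scintillation-counted. IC50 from 10 concentrations in singlicate.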

[44] = target: Insulin receptor-related protein (Homo sapiens) (UniProt P14616); experiment: Inhibition of IRR at 10 uM

Measured: inhibition

Insulin receptor-related protein (Homo sapiens), sequence (P14616 27-742 limits assumed): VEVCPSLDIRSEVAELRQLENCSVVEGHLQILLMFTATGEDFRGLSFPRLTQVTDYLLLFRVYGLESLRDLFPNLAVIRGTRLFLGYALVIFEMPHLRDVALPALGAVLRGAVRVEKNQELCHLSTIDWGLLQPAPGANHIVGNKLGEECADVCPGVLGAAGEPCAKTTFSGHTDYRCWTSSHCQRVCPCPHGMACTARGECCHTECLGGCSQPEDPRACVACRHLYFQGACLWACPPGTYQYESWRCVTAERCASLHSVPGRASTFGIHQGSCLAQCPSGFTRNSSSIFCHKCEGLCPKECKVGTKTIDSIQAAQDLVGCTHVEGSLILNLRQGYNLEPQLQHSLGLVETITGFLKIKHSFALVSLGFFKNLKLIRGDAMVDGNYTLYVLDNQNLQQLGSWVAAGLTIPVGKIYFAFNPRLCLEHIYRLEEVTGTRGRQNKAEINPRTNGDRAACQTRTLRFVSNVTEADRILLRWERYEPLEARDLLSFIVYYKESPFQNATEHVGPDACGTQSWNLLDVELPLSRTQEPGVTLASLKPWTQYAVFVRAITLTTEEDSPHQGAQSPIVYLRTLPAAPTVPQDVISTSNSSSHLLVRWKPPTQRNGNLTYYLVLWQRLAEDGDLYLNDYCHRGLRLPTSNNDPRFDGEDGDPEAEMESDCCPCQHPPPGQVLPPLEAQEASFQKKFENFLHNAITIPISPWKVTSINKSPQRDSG
Insulin receptor-related protein (Homo sapiens), sequence (P14616 747-1297 limits assumed): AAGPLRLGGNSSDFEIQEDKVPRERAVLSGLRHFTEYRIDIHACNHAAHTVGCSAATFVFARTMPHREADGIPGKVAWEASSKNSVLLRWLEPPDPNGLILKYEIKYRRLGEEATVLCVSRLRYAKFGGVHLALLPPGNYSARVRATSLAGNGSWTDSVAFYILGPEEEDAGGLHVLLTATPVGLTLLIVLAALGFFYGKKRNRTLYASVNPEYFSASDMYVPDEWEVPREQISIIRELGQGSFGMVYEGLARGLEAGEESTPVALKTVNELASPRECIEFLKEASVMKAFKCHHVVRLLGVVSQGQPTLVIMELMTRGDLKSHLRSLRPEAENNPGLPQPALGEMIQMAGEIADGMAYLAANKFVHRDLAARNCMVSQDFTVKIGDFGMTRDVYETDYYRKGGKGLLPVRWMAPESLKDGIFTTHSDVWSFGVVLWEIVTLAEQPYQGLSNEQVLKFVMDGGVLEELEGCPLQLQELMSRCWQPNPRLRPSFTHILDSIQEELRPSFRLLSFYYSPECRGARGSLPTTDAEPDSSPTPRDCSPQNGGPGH
Serine/threonine-protein kinase Sgk1 (Homo sapiens), O00141 [S422D], sequence (O00141 whole entry S422D): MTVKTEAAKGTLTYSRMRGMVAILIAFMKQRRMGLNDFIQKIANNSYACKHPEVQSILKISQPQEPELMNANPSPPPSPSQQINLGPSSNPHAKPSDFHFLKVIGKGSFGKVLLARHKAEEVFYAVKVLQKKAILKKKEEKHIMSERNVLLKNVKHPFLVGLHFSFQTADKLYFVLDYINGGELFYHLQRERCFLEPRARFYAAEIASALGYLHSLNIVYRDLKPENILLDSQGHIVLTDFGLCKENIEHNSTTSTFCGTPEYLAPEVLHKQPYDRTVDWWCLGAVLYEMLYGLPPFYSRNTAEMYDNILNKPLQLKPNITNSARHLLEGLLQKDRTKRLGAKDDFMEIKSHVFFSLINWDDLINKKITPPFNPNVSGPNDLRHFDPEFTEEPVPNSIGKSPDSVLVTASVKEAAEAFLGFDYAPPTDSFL
Lymphokine-activated killer T-cell-originated protein kinase (Homo sapiens), sequence (Q96KB5 whole entry): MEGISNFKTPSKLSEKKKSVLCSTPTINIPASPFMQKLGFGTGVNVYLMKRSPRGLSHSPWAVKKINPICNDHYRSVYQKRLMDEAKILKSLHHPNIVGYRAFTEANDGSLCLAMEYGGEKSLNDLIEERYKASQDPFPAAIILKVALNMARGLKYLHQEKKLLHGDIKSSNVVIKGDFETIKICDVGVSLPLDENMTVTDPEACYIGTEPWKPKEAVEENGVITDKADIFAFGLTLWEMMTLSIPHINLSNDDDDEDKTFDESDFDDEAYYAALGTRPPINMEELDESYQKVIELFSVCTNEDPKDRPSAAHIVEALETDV
Serine/threonine-protein kinase TBK1 (Homo sapiens), sequence (Q9UHD2 whole entry): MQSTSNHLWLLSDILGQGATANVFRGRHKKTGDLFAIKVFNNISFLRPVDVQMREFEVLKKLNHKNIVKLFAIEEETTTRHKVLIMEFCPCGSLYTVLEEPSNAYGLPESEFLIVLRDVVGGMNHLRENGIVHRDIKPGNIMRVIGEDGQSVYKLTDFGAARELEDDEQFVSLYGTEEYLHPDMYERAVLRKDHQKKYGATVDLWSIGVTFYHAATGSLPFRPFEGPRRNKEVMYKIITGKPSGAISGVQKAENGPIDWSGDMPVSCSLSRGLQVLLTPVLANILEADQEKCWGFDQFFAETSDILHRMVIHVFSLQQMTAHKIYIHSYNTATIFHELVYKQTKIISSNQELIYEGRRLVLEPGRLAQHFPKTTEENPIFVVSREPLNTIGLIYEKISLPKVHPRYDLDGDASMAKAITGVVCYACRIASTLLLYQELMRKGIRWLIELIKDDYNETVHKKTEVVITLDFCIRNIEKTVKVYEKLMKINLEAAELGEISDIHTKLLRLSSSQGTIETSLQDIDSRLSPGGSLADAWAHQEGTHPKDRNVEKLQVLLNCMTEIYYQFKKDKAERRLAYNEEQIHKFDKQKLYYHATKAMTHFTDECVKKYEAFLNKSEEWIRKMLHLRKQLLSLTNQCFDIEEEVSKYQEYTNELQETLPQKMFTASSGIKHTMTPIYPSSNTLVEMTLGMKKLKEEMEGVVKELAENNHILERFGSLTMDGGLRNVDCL
Dual specificity tyrosine-phosphorylation-regulated kinase 3 (Homo sapiens), sequence (O43781 whole entry): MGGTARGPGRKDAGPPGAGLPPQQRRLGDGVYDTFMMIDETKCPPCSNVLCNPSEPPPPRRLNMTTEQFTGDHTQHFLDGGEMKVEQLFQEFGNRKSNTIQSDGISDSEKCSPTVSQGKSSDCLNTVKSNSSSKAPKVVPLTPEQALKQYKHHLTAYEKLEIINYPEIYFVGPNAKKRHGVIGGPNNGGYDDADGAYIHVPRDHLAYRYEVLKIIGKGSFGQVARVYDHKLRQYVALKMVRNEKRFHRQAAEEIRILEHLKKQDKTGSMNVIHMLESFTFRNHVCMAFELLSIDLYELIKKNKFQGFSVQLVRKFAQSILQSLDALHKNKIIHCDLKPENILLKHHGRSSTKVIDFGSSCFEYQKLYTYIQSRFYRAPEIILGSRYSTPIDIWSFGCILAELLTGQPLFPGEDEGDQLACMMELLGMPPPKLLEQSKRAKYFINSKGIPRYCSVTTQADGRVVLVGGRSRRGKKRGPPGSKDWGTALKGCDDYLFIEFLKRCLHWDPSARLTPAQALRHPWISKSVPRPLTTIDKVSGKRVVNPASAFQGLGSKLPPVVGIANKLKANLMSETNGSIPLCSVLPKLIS
Receptor tyrosine-protein kinase erbB-2, sequence (P04626 whole entry): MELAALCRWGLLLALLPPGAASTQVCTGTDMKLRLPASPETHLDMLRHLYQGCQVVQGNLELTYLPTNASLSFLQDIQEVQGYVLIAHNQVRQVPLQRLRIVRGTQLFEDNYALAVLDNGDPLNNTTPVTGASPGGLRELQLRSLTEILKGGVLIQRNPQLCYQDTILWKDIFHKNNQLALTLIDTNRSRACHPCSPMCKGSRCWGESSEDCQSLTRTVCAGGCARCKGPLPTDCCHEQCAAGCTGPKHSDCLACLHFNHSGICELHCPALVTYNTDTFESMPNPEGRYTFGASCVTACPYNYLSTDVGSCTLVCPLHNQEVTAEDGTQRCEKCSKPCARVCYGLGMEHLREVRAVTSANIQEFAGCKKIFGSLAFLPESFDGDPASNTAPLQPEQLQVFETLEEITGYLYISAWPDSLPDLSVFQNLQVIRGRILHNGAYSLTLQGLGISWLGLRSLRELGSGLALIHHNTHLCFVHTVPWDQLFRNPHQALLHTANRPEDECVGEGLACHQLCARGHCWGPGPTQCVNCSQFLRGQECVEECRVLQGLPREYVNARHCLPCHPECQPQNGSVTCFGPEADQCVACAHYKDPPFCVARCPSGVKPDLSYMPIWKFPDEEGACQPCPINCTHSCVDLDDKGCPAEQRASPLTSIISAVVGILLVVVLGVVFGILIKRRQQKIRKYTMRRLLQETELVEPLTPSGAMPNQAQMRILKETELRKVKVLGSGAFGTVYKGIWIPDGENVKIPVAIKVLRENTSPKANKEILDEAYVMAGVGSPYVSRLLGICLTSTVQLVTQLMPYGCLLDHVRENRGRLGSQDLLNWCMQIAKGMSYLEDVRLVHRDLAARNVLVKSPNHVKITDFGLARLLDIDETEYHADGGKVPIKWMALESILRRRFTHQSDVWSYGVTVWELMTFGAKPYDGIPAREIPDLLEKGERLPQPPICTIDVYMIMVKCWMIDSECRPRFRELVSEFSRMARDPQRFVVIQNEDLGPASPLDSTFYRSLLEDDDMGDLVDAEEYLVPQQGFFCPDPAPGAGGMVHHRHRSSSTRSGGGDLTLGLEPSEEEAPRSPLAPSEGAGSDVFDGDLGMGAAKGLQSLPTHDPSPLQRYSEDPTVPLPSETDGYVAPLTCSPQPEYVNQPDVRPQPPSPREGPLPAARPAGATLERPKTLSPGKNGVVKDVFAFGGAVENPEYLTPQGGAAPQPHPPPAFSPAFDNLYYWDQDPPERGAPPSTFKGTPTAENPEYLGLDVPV
Mitogen-activated protein kinase 1 (Mus musculus), sequence (P63085 whole entry): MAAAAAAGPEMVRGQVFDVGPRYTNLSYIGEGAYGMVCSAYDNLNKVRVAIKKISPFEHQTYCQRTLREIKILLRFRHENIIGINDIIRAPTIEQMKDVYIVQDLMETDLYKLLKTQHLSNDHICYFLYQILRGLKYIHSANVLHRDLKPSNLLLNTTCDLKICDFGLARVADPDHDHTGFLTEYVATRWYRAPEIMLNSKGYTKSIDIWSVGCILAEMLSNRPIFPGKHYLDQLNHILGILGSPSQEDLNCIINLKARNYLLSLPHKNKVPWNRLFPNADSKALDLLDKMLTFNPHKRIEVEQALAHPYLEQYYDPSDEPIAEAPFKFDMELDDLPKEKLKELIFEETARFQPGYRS

Nc1ncnc2ncn(CC(=O)c3c[nH]c4ccccc34)c12
not listed: Angiopoietin-1 receptor | [43] | [44]
inactive: all other assays above

Nc1ncnc2c1ncn2CC(=O)c1ccccc1
inactive: Angiopoietin-1 receptor | [43]

Nc1ncnc2c1ncn2CC(=O)c1c[nH]c2ccccc12
51%: [44]
